Laboratory results from ChEMBL document CHEMBL1123468, “Synthesis and antiviral activity of (E)-5-(2-bromovinyl)uracil and (E)-5-(2-bromovinyl)uridine” (1986).
Converted amounts (≈) assume the structure as drawn.

Experiments:
T-21 (LR) = assay: The compound was tested for its antiviral activity against HSV-1 (KOS) virus in T-21 (LR) cell line; format: functional; settings: Homo sapiens
In short: (§1)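 Virus-induced cytopathogenicity in cell culture, scored microscopically. The value is the minimum concentration that cuts viral cytopathogenicity by 50%. Normal cell morphology was also checked microscopically at up to 400 μg/mL.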

BSC-1 = assay: The compound was tested for its antiviral activity against HSV-1 (KOS) virus in BS-C-1A cell line; format: functional, Cercopithecidae; settings: Chlorocebus aethiops; in short: as §1
E6SM [1] = assay: The concentration required to reduce the cytopathogenicity of HSV-1 (KOS) in E6SM cell culture by 50% in presence of 300 ug/mL dThd; format: functional; settings: Homo sapiens
In short: (§2)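 Thymidine (dThd) was added to the E6SM culture medium alongside the test compound, and cells were infected with HSV-1 strain KOS. The endpoint is the minimum inhibitory concentration that reduces viral cytopathogenicity by 50%. The cytopathogenicity inhibition procedure follows the earlier-described method.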

E1 SM = assay: The compound was tested for its antiviral activity against HSV-1 (KOS) virus in E1SM cell line; format: functional, Homo sapiens; in short: as §1
E6SM [2] = assay: The concentration required to reduce the cytopathogenicity of HSV-1 (KOS) in E6SM cell culture by 50% in presence of 1 ug/mL of dUrd; format: functional; settings: Homo sapiens
In short: (§3)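 E6SM cells infected with HSV-1 (KOS), with Urd or dUrd added alone or together with 6-aminothymine (50 μg/mL). The value is the minimum concentration that reduces viral cytopathogenicity by 50%.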

Vero = assay: The compound was tested for its antiviral activity against HSV-1 (KOS) virus in vero cell line; format: functional; settings: Chlorocebus sabaeus; in short: as §1
E6SM [3] = assay: The concentration required to reduce the cytopathogenicity of HSV-1 (KOS) in E6SM cell culture by 50% in presence of 10 ug/mL dThd; format: functional; settings: Homo sapiens
In short: (§4)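 E6SM cells infected with HSV-1 (KOS), with dThd added to the culture medium at the stated concentration. The value is the minimum concentration that reduces viral cytopathogenicity by 50%.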

E6SM [4] = assay: The compound was tested for its antiviral activity against HSV-1 (KOS) virus in E6SM cell line; format: functional; settings: Homo sapiens; in short: as §1
E6SM [5] = assay: The concentration required to reduce the cytopathogenicity of HSV-1 (KOS) in E6SM cell culture by 50% in presence of 10 ug/mL of Urd and 50 ug/mL of 6-aminothymine,; format: functional; settings: Homo sapiens; in short: as §3
E6SM [6] = assay: The concentration required to reduce the cytopathogenicity of HSV-1 (KOS) in E6SM cell culture by 50% in absence of Urd; format: functional; settings: Homo sapiens; in short: as §3
E6SM [7] = assay: The compound was tested for its antiviral activity against HSV-2 (196) virus in E6SM cell culture; format: functional; settings: Homo sapiens; in short: as §1
E6SM [8] = assay: The compound was tested for its antiviral activity against HSV-1 (F) virus in E6SM cell culture; format: functional; settings: Homo sapiens; in short: as §1
E6SM [9] = assay: The concentration required to reduce the cytopathogenicity of HSV-1 (KOS) in E6SM cell culture by 50% in presence of 100 ug/mL of dUrd and 50 ug/mL of 6-aminothymine; format: functional; settings: Homo sapiens; in short: as §3
HeLa = assay: The compound was tested for its antiviral activity against HSV-1 (KOS) virus in HeLa cell line; format: functional; settings: Homo sapiens; in short: as §1
E6SM [10] = assay: The concentration required to reduce the cytopathogenicity of HSV-1 (KOS) in E6SM cell culture by 50% in presence of 10 ug/mL of Urd; format: functional; settings: Homo sapiens; in short: as §3
HSF (VGS) = assay: The compound was tested for its antiviral activity against HSV-1 (KOS) virus in HSF (VGS) cell line; format: functional; settings: Homo sapiens; in short: as §1
BALB/3T3 = assay: The compound was tested for its antiviral activity against HSV-1 (KOS) virus in BALB/3T3 cell line; settings: Mus musculus
E6SM [11] = assay: The concentration required to reduce the cytopathogenicity of HSV-1 (KOS) in E6SM cell culture by 50% in presence of 100 ug/mL of dUrd; format: functional; settings: Homo sapiens; in short: as §3
E6SM [12] = assay: The compound was tested for its antiviral activity against TK-HSV-1 (B2006) virus in E6SM cell culture; format: functional; settings: Homo sapiens; in short: as §1
E6SM [13] = assay: The compound was tested for its antiviral activity against HSV-2 (G) virus in E6SM cell culture; format: functional; settings: Homo sapiens; in short: as §1
E6SM [14] = assay: The compound was tested for its antiviral activity against HSV-1 (McIntyre) virus in E6SM cell culture; format: functional; settings: Homo sapiens; in short: as §1
E6SM [15] = assay: The concentration required to reduce the cytopathogenicity of HSV-1 (KOS) in E6SM cell culture by 50% in presence of 10 ug/mL of dUrd and 50 ug/mL of 6-aminothymine; format: functional; settings: Homo sapiens; in short: as §3
E6SM [16] = assay: The compound was tested for its antiviral activity against HSV-1 (KOS) virus in E6SM cell culture; format: functional; settings: Homo sapiens; in short: as §1
E6SM [17] = assay: The compound was tested for its antiviral activity against HSV-2 (Lyons) virus in E6SM cell culture; format: functional; settings: Homo sapiens; in short: as §1
E6SM [18] = assay: The concentration required to reduce the cytopathogenicity of HSV-1 (KOS) in E6SM cell culture by 50% in presence of 30 ug/mL dThd; format: functional; settings: Homo sapiens; in short: as §2
PRK = assay: The compound was tested for its antiviral activity against HSV-1 (KOS) virus in PRK cell line; format: functional; settings: Oryctolagus cuniculus
In short: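 Primary rabbit kidney cells infected with HSV-1 (KOS). The value is the minimum concentration that cuts viral cytopathogenicity by 50%. Cytotoxicity was judged as microscopically detectable alteration of cell morphology at up to 400 μg/mL.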

E6SM [19] = assay: The concentration required to reduce the cytopathogenicity of HSV-1 (KOS) in E6SM cell culture by 50% in presence of 3 ug/mL dThd; format: functional; settings: Homo sapiens; in short: as §4
HEp-2 = assay: The compound was tested for its antiviral activity against HSV-1 (KOS) virus in HEp-2M cell line; format: functional; settings: Homo sapiens; in short: as §1
E6SM [20] = assay: The concentration required to reduce the cytopathogenicity of HSV-1 (KOS) in E6SM cell culture by 50% in presence of 100 ug/mL of Urd and 50 ug/mL of 6-aminothymine; format: functional; settings: Homo sapiens; in short: as §3
Mo = assay: The compound was tested for its antiviral activity against HSV-1 (KOS) virus in MO cell line; format: functional; settings: Homo sapiens; in short: as §1
E6SM [21] = assay: The concentration required to reduce the cytopathogenicity of HSV-1 (KOS) in E6SM cell culture by 50% in absence of dUrd; format: functional; settings: Homo sapiens; in short: as §3
E6SM [22] = assay: The concentration required to reduce the cytopathogenicity of HSV-1 (KOS) in E6SM cell culture by 50% in presence of 1 ug/mL of Urd; format: functional; settings: Homo sapiens; in short: as §3
E6SM [23] = assay: The concentration required to reduce the cytopathogenicity of HSV-1 (KOS) in E6SM cell culture by 50% in presence of 100 ug/mL dThd; format: functional; settings: Homo sapiens; in short: as §4
E6SM [24] = assay: The compound was tested for its antiviral activity against vaccinia virus in E6SM cell culture; format: functional; settings: Homo sapiens; in short: as §1
E6SM [25] = assay: The concentration required to reduce the cytopathogenicity of HSV-1 (KOS) in E6SM cell culture by 50% in presence of 50 ug/mL of 6-aminothymine; format: functional; settings: Homo sapiens
In short: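 E6SM cultures were infected with HSV-1 strain KOS. 6-Aminothymine or benzylacyclouridine was present in the medium together with the test compound. The value is the minimum concentration giving 50% reduction of viral cytopathogenicity, scored by the earlier-described cytopathogenicity inhibition procedure.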

Row | SMILES | MIC50 (T-21 (LR)) | MIC50 (BSC-1) | MIC50 (E6SM [1]) | MIC50 (E1 SM) | MIC50 (E6SM [2]) | MIC50 (Vero) | MIC50 (E6SM [3]) | MIC50 (E6SM [4]) | MIC50 (E6SM [5]) | MIC50 (E6SM [6]) | MIC50 (E6SM [7]) | MIC50 (E6SM [8]) | MIC50 (E6SM [9]) | MIC50 (HeLa) | MIC50 (E6SM [10]) | MIC50 (HSF (VGS)) | MIC50 (BALB/3T3) | MIC50 (E6SM [11]) | MIC50 (E6SM [12]) | MIC50 (E6SM [13]) | also measured
1 | Oc1ncc(/C=C/Br)c(O)n1 | 7 µg/mL (≈ 32.3 µM) | > 400 µg/mL | > 400 µg/mL | 7 µg/mL (≈ 32.3 µM) | 10 µg/mL | > 400 µg/mL | 70 µg/mL | 7 µg/mL (≈ 32.3 µM) | > 400 µg/mL | 4 µg/mL (≈ 18.4 µM) | > 400 µg/mL | 4 µg/mL (≈ 18.4 µM) | 7 µg/mL | 2 µg/mL (≈ 9.22 µM) | 7 µg/mL | 7 µg/mL (≈ 32.3 µM) | > 400 µg/mL | 0.7 µg/mL | > 200 µg/mL | > 400 µg/mL | MIC50 (E6SM [14]): 4 µg/mL (≈ 18.4 µM); MIC50 (E6SM [15]): 10 µg/mL; MIC50 (E6SM [16]): 7 µg/mL (≈ 32.3 µM); MIC50 (E6SM [17]): > 400 µg/mL; MIC50 (E6SM [18]): > 400 µg/mL; MIC50 (PRK): > 400 µg/mL; MIC50 (E6SM [19]): 4 µg/mL; MIC50 (HEp-2): > 200 µg/mL; MIC50 (E6SM [20]): > 400 µg/mL; MIC50 (Mo): > 400 µg/mL; MIC50 (E6SM [21]): 7 µg/mL (≈ 32.3 µM); MIC50 (E6SM [22]): 2 µg/mL; MIC50 (E6SM [23]): > 400 µg/mL; MIC50 (E6SM [24]): > 400 µg/mL; MIC50 (E6SM [25]): > 400 µg/mL
2 | O=c1[nH]c(=O)n([C@H]2C[C@H](O)[C@@H](CO)O2)cc1/C=C/Br [BRIVUDINE] | 0.02 µg/mL (≈ 0.06 µM) | 0.2 µg/mL (≈ 0.6 µM) | > 400 µg/mL | 0.02 µg/mL (≈ 0.06 µM) | 0.01 µg/mL | 0.4 µg/mL (≈ 1.2 µM) | 0.4 µg/mL | 0.02 µg/mL (≈ 0.06 µM) | 0.04 µg/mL | 0.02 µg/mL (≈ 0.06 µM) | 10 µg/mL (≈ 30 µM) | 0.02 µg/mL (≈ 0.06 µM) | 0.2 µg/mL | 0.04 µg/mL (≈ 0.12 µM) | 0.04 µg/mL | 0.04 µg/mL (≈ 0.12 µM) | 0.1 µg/mL (≈ 0.3 µM) | 0.2 µg/mL | 40 µg/mL (≈ 120 µM) | 2 µg/mL (≈ 6 µM) | MIC50 (E6SM [14]): 0.02 µg/mL (≈ 0.06 µM); MIC50 (E6SM [15]): 0.02 µg/mL; MIC50 (E6SM [16]): 0.02 µg/mL (≈ 0.06 µM); MIC50 (E6SM [17]): 4 µg/mL (≈ 12 µM); MIC50 (E6SM [18]): 70 µg/mL; MIC50 (PRK): 0.007 µg/mL (≈ 0.021 µM); MIC50 (E6SM [19]): 0.02 µg/mL; MIC50 (HEp-2): 0.2 µg/mL (≈ 0.6 µM); MIC50 (E6SM [20]): 0.02 µg/mL; MIC50 (Mo): 0.007 µg/mL (≈ 0.021 µM); MIC50 (E6SM [21]): 0.02 µg/mL (≈ 0.06 µM); MIC50 (E6SM [22]): 0.04 µg/mL; MIC50 (E6SM [23]): 300 µg/mL; MIC50 (E6SM [24]): 7 µg/mL (≈ 21 µM); MIC50 (E6SM [25]): 0.01 µg/mL
